The values below come from the array DNA melting data of Ke et al. (doi:10.1101/2024.01.08.574731).

Data set [1] can be described thus: folding enthalpy; higher = less favourable; fluorescence melt of hairpins on a sequencing array, two-state fit. The following applies: sodium 0.088 M. The method, boiled down:
(§1)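 Melting temperature and folding enthalpy were obtained by bootstrapped two-state fitting. Fits used Cy3 fluorescence of library hairpins with annealed Cy3 and quencher oligos on a sequenced MiSeq flow cell, imaged in 50 mM Na-HEPES pH 8.0, 25 mM NaCl in 2.5 °C steps up to 60 °C and normalised to pre-quench Cy3 and control constructs. Four replicates were combined by inverse-variance weighting, and fitted temperatures were raised by 9.35 °C to match UV melts.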

A short description of data set [2]: melting temperature; fluorescence melt of hairpins on a sequencing array, two-state fit, raised by 9.35 °C to match UV melts. The note with it: sodium 0.088 M. The method, boiled down:
as §1

For the sequence GATCCAATGCTGGATC ((((((....)))))), the folding enthalpy in data set [1] is -32.5 kcal/mol. In addition, in data set [2], the Tm came out at 49.1 °C.
As for GATCCAATGGTGGATC ((((((....)))))), in data set [1], the folding enthalpy was -29.4 kcal/mol. In addition, the Tm in data set [2] was found to be 48.3 °C.
Taken in the same sequence, the figures for GATCCACAGTGGATC ((((((...)))))) were -40.5 kcal/mol and 49.7 °C.
Taken in the same sequence, the figures for GATCCACAGTTGGATC ((((((....)))))) were -41 kcal/mol and 49.3 °C.
Take GATCCACATTTGGATC ((((((....)))))): the folding enthalpy in data set [1] is -36.8 kcal/mol. Further, the Tm in data set [2] was 50.7 °C.
For GATCCACCACTGGATC ((((((....)))))) the same measures were -36.9 kcal/mol and 49.4 °C.
For GATCCACCATTGGATC ((((((....)))))) the same measures were -31.5 kcal/mol and 49.4 °C.
Taken in the same sequence, the figures for GATCCACCCATGGATC ((((((....)))))) were -34.2 kcal/mol and 50.7 °C.
Consider GATCCACCGTGGATC ((((((...)))))), for which, in data set [1], the folding enthalpy is -37.4 kcal/mol. The Tm in data set [2] is 48.5 °C.
Consider GATCCACCGTTGGATC ((((((....)))))), for which the folding enthalpy in data set [1] is -36.5 kcal/mol. Moreover, the Tm in data set [2] stood at 49.7 °C.
For GATCCACCTCTGGATC ((((((....)))))) the same measures were -33 kcal/mol and 49 °C.
Taken in the same sequence, the figures for GATCCACCTGTGGATC ((((((....)))))) were -42.1 kcal/mol and 63.8 °C.
For GATCCACGAAAGTGAATC (((.(((....))).))) the same measures were -24.2 kcal/mol and 42.4 °C.
For the sequence GATCCACGAAAGTGATC (((.(((....)))))), the folding enthalpy in data set [1] was -21.4 kcal/mol. The Tm in data set [2] is 41.3 °C.
Taken in the same sequence, the figures for GATCCACGAAAGTGTATC (((.(((....))).))) were -24.2 kcal/mol and 37.6 °C.
Taken in the same sequence, the figures for GATCCACGCCTGGATC ((((((....)))))) were -36.9 kcal/mol and 52.3 °C.
Taken in the same sequence, the figures for GATCCACGTCTGGATC ((((((....)))))) were -38.3 kcal/mol and 49.5 °C.
Take GATCCACTACTGGATC ((((((....)))))): in data set [1], the folding enthalpy is -35.5 kcal/mol. The Tm in data set [2] amounted to 49.7 °C.
Regarding GATCCACTAGTGGATC ((((((....)))))), the folding enthalpy in data set [1] was -40.6 kcal/mol. In addition, the Tm in data set [2] is 62.3 °C.
For GATCCACTATGGATC ((((((...)))))) the same measures were -30.6 kcal/mol and 52.7 °C.
For GATCCAGAACTGGATC ((((((....)))))) the same measures were -37.6 kcal/mol and 56.4 °C.
Taken in the same sequence, the figures for GATCCAGAAGTGGATC ((((((....)))))) were -35.5 kcal/mol and 52.1 °C.
In the case of GATCCAGAATTGGATC ((((((....)))))), the folding enthalpy in data set [1] is -34.7 kcal/mol. In addition, in data set [2], the Tm is 57.2 °C.
For GATCCAGACTGGATC ((((((...)))))) the same measures were -36.9 kcal/mol and 52 °C.
With GATCCAGAGGTGGATC ((((((....)))))), in data set [1], the folding enthalpy was -28.5 kcal/mol. Further, the Tm in data set [2] came out at 47.8 °C.
As for GATCCAGCCATGGATC ((((((....)))))), in data set [1], the folding enthalpy was -38.8 kcal/mol. Also, the Tm in data set [2] worked out at 58.7 °C.
GATCCAGCCCTGGATC ((((((....)))))): the folding enthalpy in data set [1] was -48 kcal/mol. The Tm in data set [2] worked out at 54.1 °C.
For GATCCAGCGGTGGATC ((((((....)))))) the same measures were -44.3 kcal/mol and 50.8 °C.
For GATCCAGCGTGGATC ((((((...)))))) the same measures were -27.4 kcal/mol and 50.5 °C.
For GATCCAGCGTTGGATC ((((((....)))))) the same measures were -44.2 kcal/mol and 49.6 °C.
With GATCCAGCTCTGGATC ((((((....)))))), the folding enthalpy in data set [1] was -41.1 kcal/mol. The Tm in data set [2] stood at 54 °C.
For GATCCAGGACTGGATC ((((((....)))))) the same measures were -41.1 kcal/mol and 56.2 °C.
With GATCCAGGGTTGGATC ((((((....)))))), the folding enthalpy in data set [1] is -34.2 kcal/mol. Moreover, the Tm in data set [2] worked out at 50.8 °C.
For GATCCAGGTATGGATC ((((((....)))))) the same measures were -35.1 kcal/mol and 58 °C.
For GATCCAGGTCTGGATC ((((((....)))))) the same measures were -37.4 kcal/mol and 55 °C.
For GATCCAGTATGGATC ((((((...)))))) the same measures were -39.8 kcal/mol and 60.1 °C.
For the sequence GATCCAGTCCTGGATC ((((((....)))))), the folding enthalpy in data set [1] was -44.6 kcal/mol. Further, the Tm in data set [2] is 56.5 °C.
In the case of GATCCAGTTCTGGATC ((((((....)))))), the folding enthalpy in data set [1] is -39.6 kcal/mol. In data set [2], the Tm came to 55.5 °C.
Take GATCCATAGATGGATC ((((((....)))))): the folding enthalpy in data set [1] was -33.5 kcal/mol. For the same sequence, the Tm in data set [2] turned out to be 51.2 °C.
For GATCCATCCTTGGATC ((((((....)))))) the same measures were -44.2 kcal/mol and 53.6 °C.
For GATCCATCGGTGGATC ((((((....)))))) the same measures were -39.5 kcal/mol and 50.6 °C.
Regarding GATCCATCGTGGATC ((((((...)))))), the folding enthalpy in data set [1] is -36.9 kcal/mol. In addition, the Tm in data set [2] worked out at 50.8 °C.
Taken in the same sequence, the figures for GATCCATCGTTGGATC ((((((....)))))) were -43.1 kcal/mol and 51.7 °C.
For GATCCATGGTGGATC ((((((...)))))) the same measures were -36 kcal/mol and 50.6 °C.
For GATCCATTAATGGATC ((((((....)))))) the same measures were -38.7 kcal/mol and 54.8 °C.
In the case of GATCCATTACTGGATC ((((((....)))))), in data set [1], the folding enthalpy is -29.9 kcal/mol. The Tm in data set [2] came out at 51.1 °C.
Taken in the same sequence, the figures for GATCCATTAGTGGATC ((((((....)))))) were -36.8 kcal/mol and 53 °C.
For GATCCATTGATGGATC ((((((....)))))) the same measures were -40.5 kcal/mol and 53.5 °C.
For GATCCATTTGTGGATC ((((((....)))))) the same measures were -44.5 kcal/mol and 54.7 °C.
In the case of GATCCCAATAGGGATC ((((((....)))))), the folding enthalpy in data set [1] was -36.5 kcal/mol. The Tm in data set [2] was found to be 64.8 °C.
Taken in the same sequence, the figures for GATCCCAATCGGGATC ((((((....)))))) were -40.2 kcal/mol and 61.6 °C.
For GATCCCAATTGGGATC ((((((....)))))) the same measures were -38.2 kcal/mol and 61.5 °C.
Taken in the same sequence, the figures for GATCCCACTCGGGATC ((((((....)))))) were -38.1 kcal/mol and 61.8 °C.
With GATCCCAGACGGGATC ((((((....)))))), the folding enthalpy in data set [1] is -37.1 kcal/mol. In data set [2], the Tm was 58.6 °C.
Taken in the same sequence, the figures for GATCCCAGAGGGGATC ((((((....)))))) were -32.2 kcal/mol and 60.9 °C.
For GATCCCAGCAGGGATC ((((((....)))))) the same measures were -34.6 kcal/mol and 66.3 °C.
As for GATCCCAGCTGGGATC ((((((....)))))), in data set [1], the folding enthalpy was -46.9 kcal/mol. In data set [2], the Tm came out at 62.3 °C.
Taken in the same sequence, the figures for GATCCCAGGAGGGATC ((((((....)))))) were -32.2 kcal/mol and 59.9 °C.
Taken in the same sequence, the figures for GATCCCAGGCGGGATC ((((((....)))))) were -34 kcal/mol and 61.1 °C.
For GATCCCAGGTGGGATC ((((((....)))))) the same measures were -37 kcal/mol and 60.1 °C.
GATCCCATCGGGGATC ((((((....)))))): the folding enthalpy in data set [1] is -31.1 kcal/mol. In data set [2], the Tm stood at 59.9 °C.
For GATCCCCAATGGGATC ((((((....)))))) the same measures were -34.5 kcal/mol and 59.7 °C.
For GATCCCCACAGGGATC ((((((....)))))) the same measures were -23 kcal/mol and 66.4 °C.
For GATCCCCAGAGGGATC ((((((....)))))), in data set [1], the folding enthalpy was -31.7 kcal/mol. Besides, the Tm in data set [2] was determined as 59.8 °C.
With GATCCCCAGCGGGATC ((((((....)))))), the folding enthalpy in data set [1] is -30.7 kcal/mol. In addition, the Tm in data set [2] was found to be 59.8 °C.
For GATCCCCATTGGGATC ((((((....)))))) the same measures were -37.6 kcal/mol and 59.6 °C.
As to GATCCCCCTTGGGATC ((((((....)))))), the folding enthalpy in data set [1] was -39.8 kcal/mol. In addition, in data set [2], the Tm came out at 57.7 °C.
For GATCCCCGATGGGATC ((((((....)))))) the same measures were -34.5 kcal/mol and 60.9 °C.
Taken in the same sequence, the figures for GATCCCGAAAGGGTTATC ((((((....)))..))) were -8.18 kcal/mol and 27.5 °C.
Taken in the same sequence, the figures for GATCCCGACGGGATC ((((((...)))))) were -28.4 kcal/mol and 68 °C.
In the case of GATCCCGCCGGGATC ((((((...)))))), the folding enthalpy in data set [1] is -39.7 kcal/mol. The Tm in data set [2] turned out to be 67.6 °C.
For GATCCCGCTCGGGATC ((((((....)))))) the same measures were -34 kcal/mol and 65.8 °C.
Taken in the same sequence, the figures for GATCCCGGAAACAGGATC (((((.(....).))))) were -28.8 kcal/mol and 38.8 °C.
Taken in the same sequence, the figures for GATCCCGGATGGGATC ((((((....)))))) were -28 kcal/mol and 67.8 °C.
In the case of GATCCCGGGGGGGATC ((((((....)))))), the folding enthalpy in data set [1] is -33.7 kcal/mol. In data set [2], the Tm is 62 °C.
Taken in the same sequence, the figures for GATCCCGTCCGGGATC ((((((....)))))) were -42 kcal/mol and 67.9 °C.
